# ChEMBL document CHEMBL1154886, “DNA-damaging, mutagenic, and clastogenic activities of gentiopicroside isolated from Cephalaria kotschyi roots” (J Nat Prod, 2010)
# Experiments:
# [1] = Mutagenic activity in Salmonella Typhimurium TA102 assessed as increase in number of revertants at 100 ug/plate by Ames test presence of S9 fraction (Rvb=369+/-34); assay type: toxicity; details: salmonella enterica subsp. enterica serovar typhimurium
# Outline: (§1)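 Microsuspension Ames test, with and without rat liver S9 mix. The S9 is from male Sprague-Dawley rats given Aroclor 1254 (26 mg/mL protein); the final mix is 4% S9, 10 mM G6P and 8 mM NADP. Triplicate plates are incubated 48 h at 37 °C and colonies counted automatically. Values are mean ± SD revertants per plate, tested against spontaneous revertants (Rvb) by Dunnett test.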
# [2] = Mutagenic activity in Salmonella Typhimurium TA102 assessed as increase in number of revertants at 40 ug/plate by Ames test absence of S9 fraction (Rvb=290+/-10); assay type: toxicity; details: salmonella enterica subsp. enterica serovar typhimurium; outline: as §1
# [3] = Mutagenic activity in Salmonella typhimurium TA100 assessed as increase in number of revertants at 60 ug/plate by Ames test absence of S9 fraction (Rvb=108+/-5); assay type: toxicity; details: salmonella enterica subsp. enterica serovar typhimurium; outline: as §1
# [4] = Mutagenic activity in Salmonella Typhimurium TA98 assessed as increase in number of revertants at 100 ug/plate by Ames test presence of S9 fraction (Rvb=34+/- 4); assay type: toxicity; details: salmonella enterica subsp. enterica serovar typhimurium; outline: as §1
# [5] = Mutagenic activity in Salmonella typhimurium TA98 assessed as increase in number of revertants at 40 ug/plate by Ames test absence of S9 fraction (Rvb=22+/- 4); assay type: toxicity; details: salmonella enterica subsp. enterica serovar typhimurium; outline: as §1
# [6] = Mutagenic activity in Salmonella Typhimurium TA102 assessed as increase in number of revertants at 60 ug/plate by Ames test presence of S9 fraction (Rvb=369+/-34); assay type: toxicity; details: salmonella enterica subsp. enterica serovar typhimurium; outline: as §1
# [7] = Mutagenic activity in Salmonella Typhimurium TA97a assessed as increase in number of revertants at 40 ug/plate by Ames test absence of S9 fraction (Rvb=146+/- 8); assay type: toxicity; details: salmonella enterica subsp. enterica serovar typhimurium; outline: as §1
# [8] = Mutagenic activity in Salmonella Typhimurium TA100 assessed as increase in number of revertants at 60 ug/plate by Ames test presence of S9 fraction (Rvb=124+/-13); assay type: toxicity; details: salmonella enterica subsp. enterica serovar typhimurium; outline: as §1
# [9] = Mutagenic activity in Salmonella Typhimurium TA100 assessed as increase in number of revertants at 80 ug/plate by Ames test presence of S9 fraction (Rvb=124+/-13); assay type: toxicity; details: salmonella enterica subsp. enterica serovar typhimurium; outline: as §1
# [10] = Mutagenic activity in Salmonella typhimurium TA98 assessed as increase in number of revertants at 60 ug/plate by Ames test absence of S9 fraction (Rvb=22+/- 4); assay type: toxicity; details: salmonella enterica subsp. enterica serovar typhimurium; outline: as §1
# [11] = Mutagenic activity in Salmonella Typhimurium TA102 assessed as increase in number of revertants at 100 ug/plate by Ames test absence of S9 fraction (Rvb=290+/-10); assay type: toxicity; details: salmonella enterica subsp. enterica serovar typhimurium; outline: as §1
# [12] = Mutagenic activity in Salmonella typhimurium TA100 assessed as increase in number of revertants at 40 ug/plate by Ames test presence of S9 fraction (Rvb=124+/-13); assay type: toxicity; details: salmonella enterica subsp. enterica serovar typhimurium; outline: as §1
# [13] = Mutagenic activity in Salmonella Typhimurium TA102 assessed as increase in number of revertants at 40 ug/plate by Ames test presence of S9 fraction (Rvb=369+/-34); assay type: toxicity; details: salmonella enterica subsp. enterica serovar typhimurium; outline: as §1
# [14] = Mutagenic activity in Salmonella Typhimurium TA100 assessed as increase in number of revertants at 100 ug/plate by Ames test absence of S9 fraction (Rvb=108+/-5); details: salmonella enterica subsp. enterica serovar typhimurium
# [15] = Mutagenic activity in Salmonella Typhimurium TA98 assessed as increase in number of revertants at 80 ug/plate by Ames test absence of S9 fraction (Rvb=22+/- 4); assay type: toxicity; details: salmonella enterica subsp. enterica serovar typhimurium; outline: as §1
# [16] = Mutagenic activity in Salmonella Typhimurium TA100 assessed as increase in number of revertants at 40 ug/plate by Ames test absence of S9 fraction (Rvb=108+/-5); assay type: toxicity; details: salmonella enterica subsp. enterica serovar typhimurium; outline: as §1
# [17] = Mutagenic activity in Salmonella Typhimurium TA102 assessed as increase in number of revertants at 60 ug/plate by Ames test absence of S9 fraction (Rvb=290+/-10); assay type: toxicity; details: salmonella enterica subsp. enterica serovar typhimurium; outline: as §1
# [18] = Mutagenic activity in Salmonella typhimurium TA98 assessed as increase in number of revertants at 40 ug/plate by Ames test presence of S9 fraction (Rvb=34+/- 4); assay type: toxicity; details: salmonella enterica subsp. enterica serovar typhimurium; outline: as §1
# [19] = Mutagenic activity in Salmonella Typhimurium TA97a assessed as increase in number of revertants at 80 ug/plate by Ames test absence of S9 fraction (Rvb=146+/- 8); assay type: toxicity; details: salmonella enterica subsp. enterica serovar typhimurium; outline: as §1
# [20] = Mutagenic activity in Salmonella Typhimurium TA97a assessed as increase in number of revertants at 100 ug/plate by Ames test absence of S9 fraction (Rvb=146+/- 8); assay type: toxicity; details: salmonella enterica subsp. enterica serovar typhimurium; outline: as §1
# [21] = Mutagenic activity in Salmonella Typhimurium TA102 assessed as increase in number of revertants at 80 ug/plate by Ames test absence of S9 fraction (Rvb=290+/-10); assay type: toxicity; details: salmonella enterica subsp. enterica serovar typhimurium; outline: as §1
# [22] = tested on: CHO; assay: Cytotoxicity activity against CHO cells assessed as cell viability after 24 hrs by WST1 test; assay type: cell-based, Cricetulus griseus; details: chinese hamster
# Outline: (§2)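 CHO-K1 cells in McCoy's 5A with 10% fetal calf serum are seeded and incubated overnight at 37 °C, 5% CO2. A range of compound concentrations is added in triplicate cultures (final DMSO below 0.2%) for 2 or 24 h. Cells are washed three times in PBS, then given 10% WST1 in medium for 30 min. Viability is read as absorbance at 450 nm.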
# [23] = Mutagenic activity in Salmonella typhimurium TA100 assessed as increase in number of revertants at 80 ug/plate by Ames test absence of S9 fraction (Rvb=108+/-5); assay type: toxicity; details: salmonella enterica subsp. enterica serovar typhimurium; outline: as §1
# [24] = Mutagenic activity in Salmonella typhimurium TA97a assessed as increase in number of revertants at 60 ug/plate by Ames test absence of S9 fraction (Rvb=146+/- 8); assay type: toxicity; details: salmonella enterica subsp. enterica serovar typhimurium; outline: as §1
# [25] = Cytotoxicity activity against CHO cells assessed as cell viability after 2 hrs by WST1 test; assay type: cell-based, Cricetulus griseus; details: chinese hamster, read-out: Activity; outline: as §2
# [26] = Mutagenic activity in Salmonella Typhimurium TA98 assessed as increase in number of revertants at 100 ug/plate by Ames test absence of S9 fraction (Rvb=22+/- 4); assay type: toxicity; details: salmonella enterica subsp. enterica serovar typhimurium; outline: as §1
# [27] = Mutagenic activity in Salmonella typhimurium TA102 assessed as increase in number of revertants at 80 ug/plate by Ames test presence of S9 fraction (Rvb=369+/-34); assay type: toxicity; details: salmonella enterica subsp. enterica serovar typhimurium; outline: as §1
# [28] = Mutagenic activity in Salmonella typhimurium TA97a assessed as increase in number of revertants at 60 ug/plate by Ames test presence of S9 fraction (Rvb=154+/-18); assay type: toxicity; details: salmonella enterica subsp. enterica serovar typhimurium; outline: as §1
# [29] = Mutagenic activity in Salmonella typhimurium TA100 assessed as increase in number of revertants at 100 ug/plate by Ames test presence of S9 fraction (Rvb=124+/-13); assay type: toxicity; details: salmonella enterica subsp. enterica serovar typhimurium; outline: as §1
# [30] = Mutagenic activity in Salmonella Typhimurium TA98 assessed as increase in number of revertants at 80 ug/plate by Ames test presence of S9 fraction (Rvb=34+/- 4); assay type: toxicity; details: salmonella enterica subsp. enterica serovar typhimurium; outline: as §1
# [31] = Mutagenic activity in Salmonella Typhimurium TA97a assessed as increase in number of revertants at 100 ug/plate by Ames test presence of S9 fraction (Rvb=154+/-18); assay type: toxicity; details: salmonella enterica subsp. enterica serovar typhimurium; outline: as §1
# [32] = Mutagenic activity in Salmonella typhimurium TA98 assessed as increase in number of revertants at 60 ug/plate by Ames test presence of S9 fraction (Rvb=34+/- 4); assay type: toxicity; details: salmonella enterica subsp. enterica serovar typhimurium; outline: as §1
# [33] = Mutagenic activity in Salmonella Typhimurium TA97a assessed as increase in number of revertants at 40 ug/plate by Ames test presence of S9 fraction (Rvb=154+/-18); assay type: toxicity; details: salmonella enterica subsp. enterica serovar typhimurium; outline: as §1
# [34] = Mutagenic activity in Salmonella typhimurium TA97a assessed as increase in number of revertants at 80 ug/plate by Ames test presence of S9 fraction (Rvb=154+/-18); assay type: toxicity; details: salmonella enterica subsp. enterica serovar typhimurium; outline: as §1
# [35] = Mutagenic activity in Salmonella typhimurium TA97a assessed as increase in number of revertants at 0.002 ug/plate by Ames test absence of S9 fraction (Rvb=146+/- 8); assay type: toxicity; details: salmonella enterica subsp. enterica serovar typhimurium; outline: as §1
smiles,measurement,setting,value
C=C[C@@H]1C2=CCOC(=O)C2=CO[C@H]1O[C@@H]1O[C@H](CO)[C@@H](O)[C@H](O)[C@H]1O [GENTIOPICROSIDE],Activity,[1],385
same,Activity,[2],368
same,Activity,[3],135
same,Activity,[4],31
same,Activity,[5],19
same,Activity,[6],385
same,Activity,[7],188
same,Activity,[8],116
same,Activity,[9],140
same,Activity,[10],22
same,Activity,[11],392
same,Activity,[12],119
same,Activity,[13],376
same,Activity,[14],136
same,Activity,[15],26
same,Activity,[16],117
same,Activity,[17],378
same,Activity,[18],32
same,Activity,[19],180
same,Activity,[20],180
same,Activity,[21],395
same,Activity,[22],Non-toxic
same,Activity,[23],138
same,Activity,[24],174
same,viability at 2 h,[25],95%
same,Activity,[26],26
same,Activity,[27],413
same,Activity,[28],186
same,Activity,[29],138
same,Activity,[30],28
same,Activity,[31],173
same,Activity,[32],29
same,Activity,[33],274
same,Activity,[34],178
COc1ccc2nc3cc(Cl)ccc3c(NCCCNCCCl)c2c1,Activity,[35],1287
